# Test results from PubChem BioAssay AID463104 (Sanford-Burnham Center for Chemical Genomics, 2010).
# About 1,100 (0.33%) of roughly 330,000 compounds were called active. The sample holds actives, similar compounds and a random draw of the others, so the mix is not that of the screen. Unmarked numbers belong to inactive results.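 How the source made its calls: active means versus positive control, 20 µM dose yields 30% or more activation; inactive means the rest.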
# Assay: IRE1-XBP1 pathway stimulators – cell-based, CHO-XBP1 luciferase reporter, luminescence, uHTS, primary screen (AID 463104);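 further: 100% = tunicamycin at 10 µg/mL and 0% = DMSO only wells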
# Settings: IRE1-XBP1 UPR activation, at 20 µM, hits give high values, percent of tunicamycin response, DMSO as zero
# Procedure, shortened: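 Material: CHO cell line with stable XBP1 luciferase reporter; schedule: 16-18 h cell attachment at 37 °C, then 6 h compound exposure; signal: glow luminescence from Steady-Glo reagent; medium: serum-containing F12 medium, 10% FBS; benchmarks: tunicamycin 10 µg/mL and vehicle-only wells; read-out: percent activation relative to tunicamycin reference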
row,SMILES,activation
1,Cc1ccc(SC(=O)COc2ccc(C)c(C)c2)cc1,65.8% (active)
2,CC(=O)Nc1ccccc1Sc1ccc2c3c(cccc13)C(=O)N(c1ccc(C)cc1)C2=O,33.8% (active)
3,O=C(Nc1ccc2nc3n(c(=O)c2c1)CCCCC3)c1ccccc1Cl,45.2% (active)
4,OCCC1CN(Cc2ccccc2-c2ccco2)CCN1Cc1ccsc1 (centres undefined),-1.57%
5,COCCCNc1nc2c(-c3cccc(C)c3)nnn2c2ccc(Cl)cc12,26.4%
6,CCOC(=O)N1CCN(C(=O)c2nn(-c3ccc(C)cc3)c(=O)c3c2c2ccccc2n3C)CC1,34.3% (active)
7,Cc1cccc(NC(=O)CN2CCN(C(=O)C3CCN(C(=O)/C=C/c4ccccc4)CC3)CC2)c1C,-2.16%
8,CCCCN(CC)C(=S)Nc1ccc2nc3n(c(=O)c2c1)CCCCC3,1.45%
9,COC(=O)C1=C(O)/C(=C/c2ccc(OCC(=O)Nc3ccccc3)cc2)N=C1C,-5.1%
10,CCOC1CCCCC1NS(=O)(=O)c1ccc(Cl)cc1 (centres undefined),-1.12%
11,Nc1nc(NCC2CCCO2)nc(Nc2ccccc2F)c1[N+](=O)[O-] (centres undefined),1.61%
12,N#CC(=C1SC=CS1)c1nc(-c2ccccc2)cs1,30.8% (active)
13,COC(=O)c1ccc(COc2ccc(/C=N/NC(=O)C(=O)Nc3ccc(OC)cc3)cc2OC)o1,-0.77%
14,Cc1ccc(CSCCNC(=O)CN(c2ccc(F)cc2)S(C)(=O)=O)cc1,-2.57%
15,O=C(Nc1nnc(-c2ccccc2F)s1)c1ccccc1F,4.27%
16,Nc1ccc(OCC(O)C[n+]2ccc(CCS(=O)(=O)[O-])cc2)cc1 (centres undefined),-2.33%
17,Cc1ccc(Cc2cnc(NC(=O)/C(C#N)=C/c3ccc(-c4cccc([N+](=O)[O-])c4)o3)s2)cc1,131% (active)
18,Cc1cc(C)c(C#N)c(SCC(=O)Nc2ccccc2)n1,-0.84%
19,COc1ccc(CNC(=O)/C(C#N)=C/c2cccc(OC)c2OC)cc1,36.8% (active)
20,O=C1CSC2=NCN(c3ccccc3)CN12,1.38%
21,Cc1ccc(-c2nnc(-c3ccc(NC(=O)c4cccs4)cc3)o2)cc1,198% (active)
22,O=C(COc1ncnc2ccccc12)NC(=O)NCc1ccccc1,-0.7%
23,CN(CC(=O)Nc1cccc(F)c1)C(=O)C1CSC2(C)CCC(=O)N12 (centres undefined),2.87%

row,SMILES,activation
1,COc1cc(N=Cc2c(O)c3ccccc3oc2=O)c(OC)cc1Cl,-0.88%
2,CC(=O)c1ccc(Oc2cc(C)nc(-n3nc(C)cc3C)n2)cc1,16.4%
3,COc1ccc(C(=O)N2CCN(c3ncccn3)CC2)cc1S(=O)(=O)N1CCOCC1,1.37%
4,COc1ccc(S(=O)(=O)NCCc2cc3ccc(C)c(C)c3[nH]c2=O)cc1,-3.05%
5,CCOc1ccccc1C1CC(c2cccc(NS(C)(=O)=O)c2)=NN1C(=O)c1ccccc1 (centres undefined),-3.45%
6,CCOC(=O)C(C)n1cnc2c(nnn2-c2cccc(OC)c2)c1=O (centres undefined),-2.11%
7,CCOC(=O)N1CCN(C(=O)c2n[nH]c(=O)c3ccccc23)CC1,-2.8%
8,CCCOc1cccc(C(=O)Nc2nnn(CCC)n2)c1,0.81%
9,COc1ccc(C(=O)COC(=O)COc2ccc(C)c(C)c2)cc1,0.09%
10,COC(=O)c1c(NC(=O)CN2CCN(S(=O)(=O)c3ccccc3[N+](=O)[O-])CC2)sc2c1CCC(C)C2 (centres undefined),-0.95%
11,COc1cc(C(=O)NC2CCN(C)CC2)ccc1Nc1ncc2c(n1)N(C1CCC(O)CC1)CCC(=O)N2C (centres undefined),-2.3%
12,N#CC(=C1CCCC1)c1nc(-c2ccc(Cl)cc2)cs1,-2.04%
13,Cc1ccc(S(=O)(=O)/N=C(/Nc2ccccn2)c2ccc(Cl)cc2)cc1,1.88%
14,COc1ccc(CN2C(CC(=O)Nc3cccnc3)c3ccc(C(F)(F)F)cc3S2(=O)=O)cc1 (centres undefined),-0.27%
15,COc1cccc(NC(=O)C(Sc2nnnn2C)c2ccccc2)c1 (centres undefined),-3.49%
16,Cc1cc(NC(=O)CSc2nc3cc(Cl)ccc3c(=O)n2Cc2ccco2)no1,95.4% (active)
17,Cc1cccc(OCCCC(=O)Nc2ccc(S(=O)(=O)N3CCCC3)cc2)c1,-0.19%
18,CCc1nc(C)cn1S(=O)(=O)c1cc([N+](=O)[O-])ccc1Cl,45.1% (active)
19,O=C(NCc1ccccc1Cl)NC(=O)c1csc([N+](=O)[O-])c1,-1.89%
20,Cc1nonc1NC(=O)CSc1nc2ccccc2cc1C#N,-3.02%
21,O=C(CNC(=O)c1cccnc1)N/N=C/c1cc(Br)c(O)c(Br)c1,-5.3%
22,O=C(CCCCCn1c(=S)[nH]c2cc3c(cc2c1=O)OCO3)N1CCN(c2ccc(F)cc2)CC1,38.5% (active)
23,COCCNC(=O)c1ccc(Cn2c(SCC(=O)NCC3CCCO3)nc3ccc(Br)cc3c2=O)cc1 (centres undefined),-6.18%

row,SMILES,activation
1,O=C(NC(=S)Nc1ccc2oc(=O)ccc2c1)c1ccc(-c2cccc(Cl)c2Cl)o1,76.8% (active)
2,Cc1ccc(Nc2nc(N)nc(CSc3nnc(C)s3)n2)cc1,3.11%
3,CC(=O)NC(CC(=O)Nc1cccc(S(=O)(=O)N2CCCC2)c1)c1ccccc1 (centres undefined),-4.34%
4,COc1ccc(OC)c(S(=O)(=O)N2CCCC(C(=O)N3CCC(C(N)=O)CC3)C2)c1 (centres undefined),0.16%
5,COc1ccccc1CNC(=O)c1ccc(Cl)c(S(=O)(=O)N2CCCC2)c1,-2.56%
6,CCC1(CC)Cc2ccccc2-c2nc(CCl)[nH]c(=O)c21,45.2% (active)
7,Cc1ccc(/C=C/C(=O)OCC(=O)Nc2cccnc2Cl)cc1,-1.42%
8,CC(=O)OCCN(CCCn1c(-c2ccncc2)nc2ccccc21)c1nc(-c2ccc(C)cc2)cs1,-1.12%
9,COc1ccc(NC(=O)/C(C#N)=C\c2cc(OC)c(OCc3ccc(C(=O)O)cc3)cc2Br)cc1,-2.72%
10,CCCN1CCn2c3c(c4cc(Br)ccc42)CCCC31 (centres undefined),-0.93%
11,O=C(/C=C/c1ccccc1)c1ccccc1O,78.8% (active)
12,Cc1cc(NC(=O)CSc2nc3ccccc3n2CC(C)C)no1,-4.54%
13,COc1ccc2sc(N(CCCN(C)C)C(=O)c3ccc(S(=O)(=O)N(C)C4CCCCC4)cc3)nc2c1,1.32%
14,Cc1cccc(NC(=O)c2ccc(S(=O)(=O)N(C)c3ccccc3)cc2)n1,-2.2%
15,CCOc1ccc2nc(Cl)c(C3CC(c4ccccc4)=NN3C(=O)c3cccs3)cc2c1 (centres undefined),51.3% (active)
16,CCN1C(=NCCc2cccnc2)N[C@@H](c2ccccc2)[C@H](C(=O)OC)[C@H]1C,0.09%
17,O=C(NCc1ccc(Cl)cc1)C(=O)NCC1CCCN1S(=O)(=O)c1cccs1 (centres undefined),-4.11%
18,CCCCCC(=O)NC(=S)NNC(=O)c1ccc([N+](=O)[O-])cc1,1.01%
19,CC(=O)C1(C)N(O)C(C)(C)C(c2cccs2)=[N+]1[O-] (centres undefined),-1.47%
20,Cc1ccc(CC2S/C(=C(/C#N)C(=O)N3CCOCC3)N(c3ccccc3)C2=O)cc1 (centres undefined),-1.89%
21,CC(C)Oc1ccc(S(=O)(=O)N2CCOCC2)cc1NC(=O)C1CSC2(C)CCC(=O)N12 (centres undefined),-2.58%
22,CCCCCCCCCCOC(=O)Cn1c(COc2ccc(C)cc2)[n+](C)c2ccccc21,41.7% (active)
23,CC(Cc1cccs1)N(Cc1ccc(Cl)cc1)C(=O)c1ccncc1 (centres undefined),-2.77%

row,SMILES,activation
1,C=CCn1c(SCc2ccccc2)nc2c1c(=O)[nH]c(=O)n2C,5.46%
2,CCn1c2ccccc2c2cc(NC(=S)N3CCOCC3)ccc21,-1.32%
3,COc1ccc(-c2ccc(CCC(=O)O)n2-c2ccc(O)cc2)cc1,-1.71%
4,CNc1nc(Nc2ccc(C)c(Cl)c2)nc(N)c1[N+](=O)[O-],10.8%
5,Cc1noc(C)c1S(=O)(=O)Nc1cc(C(F)(F)F)ccc1N1CCOCC1,-0.99%
6,CCCc1nc2ccccc2c(=O)n1NC(=O)c1c(O)c2ccccc2[nH]c1=O,-2.34%
7,CCCCCCCCCCOC(=O)Cn1c(COc2cccc(OC)c2)[n+](C)c2ccccc21,20.9%
8,CCOc1ccc(S(=O)(=O)Nc2cccc(C(=O)NCC3(N4CCCCC4)CCCCC3)c2)cc1,66.6% (active)
9,Cc1ccc(Nc2nc(N)nc(CN3CCN(Cc4ccccc4)CC3)n2)cc1Cl,3.65%
10,COc1ccc(NC(=O)CN(C)C(=O)/C=C/c2cn(Cc3ccccc3)nc2-c2cccnc2)cc1,-0.51%
11,CC(=O)Nc1ccc(Nc2nc3c(S(=O)(=O)c4ccc(C)c(C)c4)nnn3c3ccccc23)cc1,3.91%
12,Cc1ccc(NC(=O)c2ccc(Oc3ncccn3)cc2)cc1,0.13%
13,CC(C)NC(=O)CCCn1c(=S)[nH]c2cc3c(cc2c1=O)OCO3,0.7%
14,N#Cc1ccccc1NC(=O)COc1c(Br)cc(Br)c2cccnc12,116% (active)
15,Cc1ccc(N2C(=O)CC(N3CCSCC3)C2=O)c(C)c1 (centres undefined),2.27%
16,CCN1C(=O)N[C@@H](c2ccccc2)[C@H](C(C)=O)[C@H]1C,34.5% (active)
17,Cn1c(SCC(=O)N/N=C/c2ccc(O)c(O)c2)nc2ccccc21,20.8%
18,Cc1ccc(SCC(=O)NC(=O)NCc2ccco2)c(C)c1,1.4%
19,O=C(NCCCN1CCCCC1)c1ccc2c(c1)NC(=O)C(N1CCOCC1)S2 (centres undefined),-1.68%
20,Cc1ccc2nnn(Cc3cccc(C(C)(C)C)c3O)c2c1,-2.21%
